Source: PubChem BioAssay
Rev-RRE block: HIV-1 Rev-RRE binding inhibitors, primary screen, biochemical, FRET, protein-RNA interaction | P05866 | Rev peptide-RRE RNA binding | inhibition, % at 8 µM | actives 0.79% (n = 97,000) | AID 704, 2007;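 active means inhibition above the screen-wide mean plus 3 SD, cut at about 35% in these data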
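Test system – labelled RRE RNA duplex and labelled Rev peptide · Reagent – labelled Rev peptide · Doses – one concentration, 8 µM nominal · Incubation – 5 + 15 min at 25 °C · Signal – FRET fluorescence readout · Read-out basis – % inhibition of FRET ratio versus controls · Control set – DMSO wells as 0% and neomycin B wells as 100% inhibition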
Cav32 inh: Cav3.2 calcium influx blockers – cell-based, Fluo-4 calcium fluorescence, FDSS, MLSMR library, primary screen. Voltage-dependent T-type calcium channel subunit alpha-1H (Homo sapiens), O95180. B-score at 10 µM. actives 4% (n = 100,000). Cav3.2-expressing cells; active compounds read low;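 active means single-dose well whose peak fluorescence ratio is a statistical outlier from its plate by either plate-standardised score or position-corrected B-score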
Plk1 PBD FP: Plk1 polo box domain binding inhibitors, primary screen, biochemical, fluorescence polarization; Serine/threonine-protein kinase PLK1 (Homo sapiens), P53350; actives 0.13% (n = 97,000); inhibition, %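 (tested at about 20 µM)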; Plk1 PBD phosphopeptide binding; in the data active means inhibition above about 34%, passing the limit was not always enough
EphB4 antag: EphB4-ephrin-B2 interaction antagonists, primary screen, biochemical, TNYL-RAW peptide probe, fluorescence polarization; EphB4 LBD / TNYL-RAW-Alexa532 peptide; actives 0.15% (n = 97,000); AID 720, 2007; inhibition, % at 7 µM; Ephrin type-B receptor 4 (Homo sapiens), P54760;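 active means inhibition above the screen-wide mean inhibition plus 3 SD, cut at about 15% in these data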
FAK inh: FAK kinase inhibitors, primary screen, biochemical; Focal adhesion kinase 1 (Homo sapiens), Q05397; biochemical FAK kinase activity assay; inhibition, %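 (tested at 7 µM)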; actives 0.84% (n = 97,000); in the data active means inhibition above about 19%
PLK1 kinase inh: human PLK1 kinase inhibitors, primary screen, biochemical, TR-FRET; inhibition, % at 10 µM; actives 0.53% (n = 97,000); recombinant PLK1 kinase, TR-FRET peptide phosphorylation;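 active means inhibition of 50% or more in the single-concentration screen; inactive means inhibition below 50%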
A number is an active result; 0 = inactive; - = no result shown; [ ] = dose if it differs, or a comment. A selection: hits, their analogues and other compounds. The true share with any hit is near 5.3%.

SMILES	Rev-RRE block	Cav32 inh	Plk1 PBD FP	EphB4 antag	FAK inh	PLK1 kinase inh
CC(C)(C)OC(=O)NCCCCCc1nnc(SCC(=O)Nc2cccc(Cl)c2)o1	0	-7.3	0	0	0	0
O=C1CN2C(=Nc3ccc(Cl)cc3C2c2ccccc2)CN1 (centres undefined)	-	0	-	-	-	-
Cc1ccc(N(CC(=O)Nc2ccccc2C(=O)NCc2ccco2)S(=O)(=O)c2ccccc2)cc1C	0	-6.04	0	0	0	0
O=C(NC1CCCCC1)C(c1cccs1)N(Cc1cccs1)C(=O)c1ccco1 (centres undefined)	0	-4.1	0	0	0	0
Cc1noc(/C=C/N(C)C)c1S(=O)(=O)N1CCN(c2ccccc2)CC1	0	0	0	0	0	69
O=C(O)c1ccc2c(c1)OCCO2	0	0	0	0	0	0
O=C(Nc1cccc(F)c1)C1CCN(C(=O)c2ccccc2Cl)CC1	0	0	0	0	0	0
COc1ccc(C2(CNC(=O)Cc3ccc(OC)c(OC)c3)CCOCC2)cc1	0	0	0	0	0	0
Cc1noc(C)c1Cn1nc(C(=O)O)c2ccccc2c1=O	0	-	0	0	0	51
CCCCCn1c(CN2CCN(c3cc(Cl)ccc3C)CC2)nc2c1c(=O)[nH]c(=O)n2C	0	-4.4	0	0	0	0
Cc1cc(N2CCN(c3ccccn3)CC2)n2cc(-c3ccccc3)nc2n1	0	0	0	16	0	0
Cc1cc(C)c(OCC(=O)Nc2cccc(NC(=O)c3ccco3)c2)c(Br)c1	-	-4.4	-	-	-	-
CC(C)(C)c1ccc(C(=O)Nc2ccc(N3CCOCC3)cc2)cc1	0	0	0	0	0	0
N#Cc1nc(COc2ccccc2)oc1N1CCCCCC1	0	-4	0	0	0	0
Clc1ccc(-c2cn3nc4c(nc3n2)CCCC4)cc1	38	0	0	0	0	0
Cc1ccc(S(=O)(=O)/N=S(\C)CC2CC2(Cl)Cl)cc1 (centres undefined)	0	0	0	0	0	0
COC(=O)[C@@H]1[C@H](CCc2ccccc2)NC(=O)N(Cc2ccccc2)[C@@H]1C	-	0	-	-	-	-
CCN(c1ccc(NC(=O)COC(=O)c2ccc(S(=O)(=O)N3CCCC3)cc2)cc1)C(C)C	0	0	0	0	0	0
NS(=O)(=O)c1ccc(Cc2ncc(C(F)(F)F)cc2Cl)s1	0	0	0	0	0	0
CCOC(=O)c1cc(-c2ccccc2)n(CCC(=O)O)c1C	0	0	0	0	0	0
Cn1cnnc1SCC(=O)Nc1ccc2nc(SCc3cccc4ccccc34)sc2c1	0	0	0	17	0	0
O=C(c1ccc(-c2ccccc2Cl)s1)N1CCOCC1	-	0	-	-	-	-
Clc1ccc(C(c2nnnn2C2CCCC2)N2CCN(c3nc4ccccc4s3)CC2)cc1 (centres undefined)	0	-8.13	0	0	0	0
CCOC(=O)C1Cn2c(nc3c(c2=O)C2(CCCC2)Cc2ccccc2-3)S1 (centres undefined)	0	-5.4	0	0	0	0
CCOc1ccc(N2C(=O)CC(SC(=NC)Nc3ccc(F)cc3)C2=O)cc1 (centres undefined)	0	0	0	0	0	0
SMILES	Rev-RRE block	Cav32 inh	Plk1 PBD FP	EphB4 antag	FAK inh	PLK1 kinase inh
CCOC(=O)C1=C(C)NC(=O)NC1c1ccc(Br)s1 (centres undefined)	0	0	0	0	0	0
CCOC(=O)C1CCN(CC(O)COc2ccc(C(C)(C)C)cc2)CC1 (centres undefined)	0	0	0	0	0	0
Cc1cccc(C)c1OC1(c2ccccc2)OC(=O)c2ccccc21 (centres undefined)	0	-6.6	0	0	0	0
CC/C=C/C(=O)N1CC2(CC(c3cccc(NC(=O)COc4ccc(Cl)cc4)c3)=NO2)C[C@H]1C(N)=O (some centres undefined)	-	0	-	-	-	-
CC(C)CCNC(=O)NC(=O)CSc1nnc(COc2ccccc2Cl)o1	0	-4.8	0	0	0	0
CCS(=O)(=O)n1nc(NCc2cccc(OC)c2)nc1NCc1cccc(OC)c1	0	-4.2	0	0	0	0
